In ChEMBL document CHEMBL1240401, “Population pharmacokinetic comparison and pharmacodynamic breakpoints of ceftazidime in cystic fibrosis patients and healthy volunteers” (Antimicrob Agents Chemother, 2010):

Tests used:
[1] = test system: Homo sapiens; experiment: fT>MIC in cystic fibrosis patient at 6 gram/70kg, iv administered as 2 mg/l infusion every 6 hrs; type: functional
Procedure, shortened: (§1)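 Monte Carlo simulation from the population PK model, using allometric scaling by fat-free mass. All regimens gave 6 g per 70 kg WT daily, as 30-min infusions q8h or q6h, prolonged 4–5-h infusions, or continuous infusion. Protein binding was assumed to be 11%, so only the non-protein-bound fraction counts. The PK-PD breakpoint was the MIC with target-attainment probability ≥90%.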

[2] = Terminal half life in cystic fibrosis patient at […], iv administered 20 mins infusion; type: ADME, organism-based; settings: human, in vivo, read-out: beta t1/2 (converted)
[3] = Total clearance in healthy human subjects at 2 gram, iv administered in 5 mins infusion; type: ADME, organism-based; settings: in vivo
Procedure, shortened: (§2)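 Single-dose, single-centre, open, parallel-group trial in CF patients (n = 8) and healthy volunteers (n = 7). Each subject received 2 g ceftazidime by 5-min IV infusion; three CF patients received 1.5, 1 or 3 g instead. Venous plasma was sampled from 0 min to 12 h after the end of infusion. Drug was read at 275 nm (linear 0.6–200 mg/liter). Noncompartmental parameters were not body-size scaled.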

[4] = Terminal half life in cystic fibrosis patient at 2 gram, iv administered in 5 mins infusion; type: ADME, organism-based; settings: human, in vivo, read-out: beta t1/2 (converted); procedure, shortened: as §2
[5] = Cmax in healthy human subjects at 2 gram, iv administered in 5 mins infusion; type: ADME, organism-based; set-up: route intravenous; settings: in vivo; procedure, shortened: as §2
[6] = test system: Homo sapiens; experiment: Volume of distribution at steady state in healthy human subjects at 2 gram, iv administered in 5 mins infusion; type: ADME, organism-based; settings: in vivo; procedure, shortened: as §2
[7] = Terminal half life in healthy human subjects at […], iv administered 20 mins infusion; type: ADME, organism-based; settings: in vivo, read-out: beta t1/2 (converted)
[8] = test system: Homo sapiens; experiment: fT>MIC in cystic fibrosis patient at 6 gram/70kg, iv administered as 6 mg/l infusion
[9] = test system: Homo sapiens; experiment: fT>MIC in healthy human subjects at 6 gram/70kg, iv administered as 8 mg/l infusion every 8 hrs; type: functional; procedure, shortened: as §1
[10] = Cmax in cystic fibrosis patient at 2 gram, iv administered in 5 mins infusion; type: ADME, organism-based; set-up: route intravenous; settings: human, in vivo; procedure, shortened: as §2
[11] = test system: Homo sapiens; experiment: fT>MIC in healthy human subjects at 6 gram/70kg, iv administered as 3 mg/l infusion every 8 hrs; type: functional; procedure, shortened: as §1
[12] = Total clearance in juveline to adult cystic fibrosis patient; type: ADME, organism-based; settings: human, in vivo
[13] = Total clearance in cystic fibrosis patient; type: ADME, organism-based; settings: human, in vivo
[14] = Terminal half life in healthy human subjects at 2 gram, iv administered in 5 mins infusion; type: ADME, organism-based; settings: in vivo, read-out: beta t1/2 (converted); procedure, shortened: as §2
[15] = test system: Homo sapiens; experiment: fT>MIC in healthy human subjects at 6 gram/70kg, iv administered as 4 mg/l infusion every 6 hrs; type: functional; procedure, shortened: as §1
[16] = Mean residence time in cystic fibrosis patient at 2 gram, iv administered in 5 mins infusion; type: ADME, organism-based; settings: human, in vivo; procedure, shortened: as §2
[17] = Total clearance in cystic fibrosis patient at […], iv administered 20 mins infusion; type: ADME, organism-based; settings: human, in vivo
[18] = test system: Homo sapiens; experiment: fT>MIC in cystic fibrosis patient at 6 gram/70kg, iv administered as 1 mg/l infusion every 8 hrs; type: functional; procedure, shortened: as §1
[19] = Renal clearance in healthy human subjects; type: ADME, organism-based, Kidney; settings: in vivo, read-out: CL_renal
[20] = Total clearance in healthy human subjects at […], iv administered 20 mins infusion; type: ADME, organism-based; settings: in vivo
[21] = Renal clearance in cystic fibrosis patient; type: ADME, organism-based, Kidney; settings: human, in vivo; read-out: CL_renal
[22] = Volume of distribution at steady state in cystic fibrosis patient at 2 gram, iv administered in 5 mins infusion; type: ADME, organism-based; settings: human, in vivo, read-out: Vdss; procedure, shortened: as §2
[23] = test system: Homo sapiens; experiment: fT>MIC in cystic fibrosis patient at 6 gram/70kg, iv administered as 6 mg/l infusion every 6 hrs; type: functional; procedure, shortened: as §1
[24] = Total clearance in cystic fibrosis patient at 2 gram, iv administered in 5 mins infusion; type: ADME, organism-based; settings: human, in vivo; procedure, shortened: as §2
[25] = Mean residence time in healthy human subjects at 2 gram, iv administered in 5 mins infusion; type: ADME, organism-based; settings: in vivo; procedure, shortened: as §2
[26] = test system: Homo sapiens; experiment: fT>MIC in healthy human subjects at 6 gram/70kg, iv administered as 12 mg/l infusion every 6 hrs; type: functional; procedure, shortened: as §1

CC(C)(O/N=C(\C(=O)N[C@@H]1C(=O)N2C(C(=O)[O-])=C(C[n+]3ccccc3)CS[C@H]12)c1csc(N)n1)C(=O)O [CEFTAZIDIME]
fT>MIC [1]: >=65% | half-life [2]: 90 min | clearance [3]: 110 mL/min | half-life [4]: 88.8 min | Cmax [5]: 210 µg/mL | Vdss [6]: 14.3 L | half-life [7]: 106 min | fT>MIC [8]: >=40% | fT>MIC [9]: >=40% | Cmax [10]: 445 µg/mL | fT>MIC [11]: >=65% | clearance [12]: 133 mL/min | clearance [13]: 127 mL/min | half-life [14]: 116 min | fT>MIC [15]: >=65% | MRT [16]: 1.54 h | clearance [17]: 142 mL/min | fT>MIC [18]: >=65% | CL renal [19]: 100 mL/min | clearance [20]: 101 mL/min | CL renal [21]: 125 mL/min | Vd [22]: 9.14 L | fT>MIC [23]: >=40% | clearance [24]: 89.5 mL/min | MRT [25]: 2.1 h | fT>MIC [26]: >=40%
